Bioassay records as filed in PubChem BioAssay.
Yeast tox: Inhibitors of S. cerevisiae growth, toxicity | S. cerevisiae wild-type growth, A595 turbidity, 16 h | growth inhibition, % at 25 µM (by protocol) | 30,000 compounds, 0.3% hits | AID 685;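 active means mutant and wild-type yeast strains alike exhibit over 30% growth inhibition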
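System: S. cerevisiae wild-type or eIF2Bepsilon-R284H mutant strain; times: 16 h growth with compound, 30 °C; signal: absorbance at 595 nm (turbidity); measure: growth inhibition (%) versus cell controls and blanks; compound: 25 µM single dose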
eIF2B yeast act: modulators of yeast eIF2B activity; 27,000 compounds, 0.91% hits; inhibition, % at 25 µM (by protocol); S. cerevisiae eIF2B-epsilon R284H, GCN4-lacZ luminescence;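 active means mutant luminescence inhibited past about 50% while wild type luminescence and mutant growth stay under set limits, limit read from the data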
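Times: 16 h growth with compound at 30 °C, 90 min Beta-Glo step; Assay system: yeast eIF2B-epsilon R284H mutant carrying GCN4–beta-galactosidase fusion; Measure: % inhibition of reporter signal and growth versus controls; Dosing: one concentration, 25 µM, 0.25% DMSO; Buffer or medium: YPD yeast growth medium; Measured by: Beta-Glo luminescence plus absorbance at 595 nm.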
Numbers stand for hits; n = inactive; x = no result shown; ! = a repeat was not active. A selection: hits, their analogues and other compounds. The true share with any hit is near 1%.

SMILES | Yeast tox | eIF2B yeast act
C=CCn1c(SC(C)CC)nc(O)cc1=O (centres undefined) | n | x
Cc1ccc(-c2nc3cc(C)ccc3o2)cc1 | n | n
CC(=O)Nc1ccc(C(=O)NC2CCCC2)cc1 | n | 50.9
CCOC(=O)c1c(N2C(=O)C3CC(C)=C(C)CC3C2=O)sc(C)c1C (centres undefined) | n | n
Cc1ccc(-n2c(C)cc(C3N=C(N)Nc4nc5ccccc5n43)c2C)c(C)c1 (centres undefined) | 92.3 | n
N#CCN1CCN(CC(=O)Nc2cccc3ccccc23)CC1 | n | n
CN(C)c1nc(N(C)C)nc(N(C#N)CCOc2ccccc2)n1 | x | 50.4
c1ccc(SCCc2ccncc2)cc1 | n | x
Cc1cc[n+](-c2nc([O-])n(-c3ccccc3)c2C=O)cc1 | x | n
Cc1ccc(N=C(NO)c2nonc2N)cc1 | n | n
O=C(c1ccccc1)N1CCN(C(=O)c2ccncc2)CC1 | n | 50.5
COC(=O)Cn1c2ccc(OC)cc2c2nc3ccccc3nc21 | n | 53.1
O=[N+]([O-])c1ccc(N2CCN(c3ccc(Cl)nn3)CC2)cc1NC1CC1 | n | n
Cc1ccnn1CCSCC(=O)O | n | n
CCS(=O)(=O)N1CCCC(C(=O)NCc2cccc(OC)c2)C1 (centres undefined) | n | n
NC1=NC(c2cn(-c3ccccc3)nc2-c2cccs2)n2c(nc3ccccc32)N1 (centres undefined) | n | n
CC(=O)Nc1ccc(NC(=O)Oc2ccccc2)cc1 | n | n
Cc1ccc(-c2nnn(CCC(=O)Nc3ccc4c(c3)OCO4)n2)cc1 | n | n
CCOC(=O)CC(=O)CSc1nc(-c2cccnc2)cc(C)c1C#N | n | n
CN1C(=O)NC(c2ccccc2)C2=C1CN(CCc1ccccc1)C2=O (centres undefined) | n | n
CCOC(=O)c1ccc(NS(=O)(=O)CC)cc1 | n | x
CCS(=O)(=O)N1CCCC(C(=O)NCCN(C)Cc2ccccc2)C1 (centres undefined) | n | 62.2
N#Cc1c(N2CCOCC2)nc(-c2ccco2)c2c1CCCC2 | n | 57.0
CN1CCN(CCC(=O)Nc2ccc3c(c2)OCO3)CC1 | n | 55.6
CCCCN(C)CCCNC(=O)c1ccc(N2CCCC2=O)cc1 | n | n
SMILES | Yeast tox | eIF2B yeast act
CCS(=O)(=O)N1CCN(C(=O)c2ccccc2)CC1 | n | n
O=C(NC1CCCC1)c1ccc(S(=O)(=O)N2CCOCC2)cc1 | n | x
COc1ccc(OCC(=O)Nc2ccc(N3CCOCC3)cc2)cc1 | n | n
CCC(=O)Nc1ccc(Nc2ccccc2)cc1 | n | n
CC(C)CCNC(=O)C1CCCN1C(=O)NC1CCCCC1 (centres undefined) | n | n
CCN(CC)CCNC(=O)Cn1nc(-c2ccccc2)c2ccccc2c1=O | n | n
CCOC(=O)c1ccc(N2C(=O)C=CC2=O)cc1 | 90.0 | n
Cc1ccc2nc(-c3cccnc3)oc2c1 | n | 53.1
COc1ccc(C2NC(=O)NC(C)=C2C(C)=O)cc1 (centres undefined) | n | 51.5
O=C(Nc1nc2ccccc2s1)C1CC(=O)N(c2ccc(Br)cc2)C1 (centres undefined) | n | x
O=C(NCc1ccco1)C(c1ccccc1)N(Cc1ccccc1)C(=O)Cn1nnc2ccccc21 (centres undefined) | n | n
CCOC(=O)CC(=O)CSc1nc(C)cc(-c2cccnc2)c1C#N | n | 55.1
C=CCOc1ccc(C2NC(=O)NC(C)=C2C(=O)OC)cc1 (centres undefined) | n | n
O=c1cc(C23CC4CC(CC(C4)C2)C3)[nH][nH]1 | x | n
O=C(c1ccc(Cl)cc1)N1CCN(c2ccc(F)cc2)CC1 | 58.7 | n
COc1ccc(CCNC(=O)c2ccc(N3CCCC3=O)cc2)cc1OC | n | 55.9
COc1ccc(CC(=O)Nc2ccc(N3CCN(c4ccc(OC)cc4)CC3)c(C#N)c2)cc1 | n | 53.3
Fc1ccc(SCCc2ccncc2)cc1 | 58.6! | x
Cc1nnc(NC2CCCCC2)[nH]c1=O | n | 65.1
O=c1[nH]c(NC2CCCCC2)nnc1Cc1ccccc1 | n | n
O=C(c1ccc2c(c1)OCO2)N1CCN(c2ccc(F)cc2)CC1 | n | n
CC(=O)Oc1ccc(NC(=O)Cc2ccccc2)cc1 | n | 58.3
CC(=O)Oc1ccc2c(C)cc(=O)oc2c1 | n | n
CN1C(=O)NC(c2ccccc2)C2=C1CN(c1cccc(C(F)(F)F)c1)C2=O (centres undefined) | n | 52.3
CC(=O)c1c(C(C)=O)c(C)n(C2CCCCC2)c1C | n | x
SMILES | Yeast tox | eIF2B yeast act
CCOC(=O)c1[nH]cnc1C(=O)NC(C)C | n | x
CCOC(=O)Cn1c2ccc(OC)cc2c2nc3ccccc3nc21 | n | n
Fc1ccc(Nc2nc(Oc3ccc4c(c3)OCO4)nc(N3CCOCC3)n2)c(F)c1 | n | 56.7
O=C(NC1CCCCC1)c1ccc(S(=O)(=O)N2CCCC2)cc1 | 34.5 | n
C=CCn1c(SCC(=O)Nc2sccc2C#N)nc2sc(C)c(C)c2c1=O | n | n
O=C(CN1C(=O)COc2ccccc21)N1CCc2ccccc2C1 | n | n
O=C(COc1cc(Cl)c(Cl)cc1Cl)Nn1cnnc1 | n | n
COC(=O)c1ccc(NS(=O)(=O)N(C)C)cc1 | n | 60.4
Cc1cccc(-c2nnc(NC(=O)c3ccc(Cl)cc3)o2)c1 | 57.2 | n
Oc1ccc(Nc2nc3ccccc3nc2Nc2ccc(O)cc2)cc1 | n | x
CCc1nc(N2CCOCC2)c(C#N)c2c1CCCC2 | n | n
CNC(=O)Cn1nc(-c2ccc(C)c(S(=O)(=O)N(C)C)c2)c2ccccc2c1=O | n | 61.6
Cc1c(F)cccc1NC(=O)CSCC(=O)Nc1ccccc1 | n | x
CC(Oc1ccc(C(=O)NC2CCCCC2)cc1)C(=O)O (centres undefined) | n | x
COc1ccc(C(=O)Nc2nnc(-c3ccccc3)o2)cc1OC | n | n
CC/C(O)=C(\C#N)c1nnc2n1CCCCC2 | n | n
COCC(=O)Nc1ccc(Nc2ccccc2)cc1 | 30.6 | n
CC(=O)Oc1ccc(N2C(=O)C3C(C2=O)C2(C)C=CC3(C)O2)cc1 (centres undefined) | 61.1 | n
COc1ccc(S(=O)(=O)n2nc(C)cc2C)c(C)c1C | n | x
O=C(/C=C/c1ccccc1Cl)c1cccnc1 | 47.7 | x
CC1(C)Oc2ccc(NC(=O)c3ccco3)cc2O1 | n | n
Cc1cc(C)nc(N(C#N)CCOc2ccccc2)n1 | n | n
COc1ccccc1-c1nnc(SCC(=O)c2ccc(C3CCCCC3)cc2)n1Cc1ccco1 | n | n
O=C(Nc1ccc(-c2nc3ccccc3o2)cc1)c1ccc(N2C(=O)C3C4C=CC(C4)C3C2=O)cc1 (centres undefined) | n | x
CCOC(=O)C1=C(N)OC2=C(C(=O)CC(C)(C)C2)C1c1cccs1 (centres undefined) | x | n
SMILES | Yeast tox | eIF2B yeast act
O=C1N/C(=N/N=C/c2ccccc2)SC1(c1ccccc1)c1ccccc1 | n | n
CCOC(=O)c1nn(-c2ccc3c(c2)OCO3)cc1O | n | n
CCCN1CCN(CCCNC(=O)CCNC(=O)Cn2ccc3ccccc3c2=O)CC1 | n | x
Cc1ccc(NS(=O)(=O)N(C)C)cc1 | n | n
CCCOc1ccc(N2C(=O)CC(SC(=NC)Nc3ccc(F)cc3)C2=O)cc1 (centres undefined) | n | n
N/C(=N\OC(=O)c1ccccc1Cl)c1cccnc1 | n | n
CCN(CC)S(=O)(=O)c1cccc(-c2nnc(SCC(=O)NC3CCCCCCC3)n2N)c1 | n | x
c1ccc(Oc2nc(Oc3ccccc3)nc(N3CCOCC3)n2)cc1 | n | n
